The source made the active and inactive calls. The rule behind the calls is not given here.
Columns and labels:
[1] = tested on: Mast cell; assay: Inhibition of 48/80-induced histamine release in Wistar rat peritoneal mast cells at 2 x 10^-5 M after 5 mins; format: functional
[2] = tested on: Rattus norvegicus; assay: Antiallergic activity in Wistar rat assessed as inhibition of ovalbumin-induced passive cutaneous anaphylaxis reaction at 3 mg/kg, iv treated after 48 hrs of ovalbumin challenge measured after 30 mins; format: functional
Outline: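 Female Wistar rats were sensitised by intradermal antiserum (0.1 mL per site) against ovalbumin, raised in rats given ovalbumin with heat-killed Bordetella pertussis. Sites were excised at 30 min, digested in KOH overnight at 37 °C and extracted with H3PO4/acetone. Absorbance read at 620 nm; % inhibition reported.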

[3] = tested on: Mast cell; assay: Inhibition of concanavalin A-induced histamine release in Wistar rat peritoneal mast cells; format: functional
Outline: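 Female Wistar rat peritoneal mast cells, in mast cell medium (MCM) buffer. Concanavalin A at 20 µg ml-1 served as the degranulating stimulus. IC50 determined.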

[4] = tested on: Mast cell; assay: Inhibition of 48/80-induced histamine release in Wistar rat peritoneal mast cells at 2 x 10^-5 M after 5 mins
[5] = tested on: Mast cell; assay: Inhibition of A23187-induced histamine release in Wistar rat peritoneal mast cells; format: functional
Outline: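 Rat peritoneal mast cells from female Wistar rats, in mast cell medium (MCM) buffer. Histamine release was elicited with A23187 at 1 µg ml-1. IC50 determined.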

[6] = tested on: Mast cell; assay: Inhibition of anti-IgE-induced histamine release in Brown Norway rat peritoneal mast cells at 2 x 10^-5 M
[7] = tested on: Mast cell; assay: Inhibition of vancomycin-induced histamine release in Wistar rat peritoneal mast cells; format: functional
Outline: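 Peritoneal mast cells from female Wistar rats, in Tyrodes buffer, challenged with vancomycin at 2.52 mg mL-1 to induce degranulation. IC50 determined.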

[8] = tested on: Mast cell; assay: Inhibition of anti-IgE-induced histamine release in Brown Norway rat peritoneal mast cells at 10^-5 M
[9] = tested on: Mast cell; assay: Inhibition of 48/80-induced histamine release in Wistar rat peritoneal mast cells after 5 mins; format: functional

How did the inhibition [1] turn out when `CN(C1CCCc2ccccc21)C1CCCc2ccccc21` (stereo unspecified) was run?
Its inhibition is “inactive”.

How did the inhibition in vivo at 3 mg/kg [2] turn out when `CN(C1CCCc2ccccc21)C1CCC(=O)c2ccccc21` (stereo unspecified) was run?
The inhibition in vivo at 3 mg/kg was 29%.

What about the IC50 [3] of the same compound?
Its IC50 is 2400 nM.

What about the inhibition at 20 µM [4] of the same compound?
Its inhibition at 20 µM is 99%.

And the IC50 [5]?
Its IC50 is 38000 nM.

`COc1cccc2c1C(=O)CC2N(C)C1CCCc2ccccc21` (stereo unspecified) was tested. Which inhibition at 20 µM [1] did it give?
Its inhibition at 20 µM is 48%.

For `CN(C1CCc2ccccc2C1)C1CC(=O)c2ccccc21` (stereo unspecified), which inhibition in vivo at 3 mg/kg [2] is on record?
The inhibition in vivo at 3 mg/kg was 98%.

And the inhibition at 20 µM [6]?
The inhibition at 20 µM was 95%.

And the inhibition at 20 µM [4]?
The inhibition at 20 µM was 76%.

`COc1cc(CN(C2CCc3ccccc3C2)C2CC(=O)c3ccccc32)cc(OC)c1OC` (stereo unspecified) was tested. Which inhibition in vivo at 3 mg/kg [2] did it give?
The inhibition in vivo at 3 mg/kg was 70%.

And the inhibition at 20 µM [1]?
Its inhibition at 20 µM is 40%.

How did the inhibition [1] turn out when `CC(=O)N(C1CCCc2ccccc21)C1CC(=O)c2ccccc21` (stereo unspecified) was run?
Its inhibition is “inactive”.

Which inhibition at 20 µM [4] does the source give for `CN(C1CCOc2ccccc21)C1CC(=O)c2ccccc21` (stereo unspecified) here?
The inhibition at 20 µM was 100%.

With `COc1ccc2c(c1)C(N(C)C1CC(=O)c3ccccc31)CCC2` (stereo unspecified) as the compound, how does the inhibition at 20 µM [4] read?
Its inhibition at 20 µM is 100%.

Which results are given for `C=CCN(C1CCc2ccccc2C1)C1CC(=O)c2ccccc21` (stereo unspecified)?
inhibition in vivo at 3 mg/kg [2]: 82%; inhibition at 20 µM [4]: 59%

With `C=CCN(C1CCCc2ccccc21)C1CC(=O)c2ccccc21` (stereo unspecified) as the compound, how does the inhibition in vivo at 3 mg/kg [2] read?
The inhibition in vivo at 3 mg/kg was 72%.

What about the inhibition at 20 µM [4] of the same compound?
The inhibition at 20 µM was 92%.

What does the source list for `Cc1ccc(CN(C2CCc3ccccc3C2)C2CC(=O)c3ccccc32)cc1` (stereo unspecified)?
inhibition in vivo at 3 mg/kg [2]: 73%; inhibition at 20 µM [4]: 68%

How did the inhibition in vivo at 3 mg/kg [2] turn out when `CN(C1CCCc2ccccc21)C1CC(=O)c2ccccc21` (stereo unspecified) was run?
Its inhibition in vivo at 3 mg/kg is 13%.

And the IC50 [7]?
Its IC50 is 4700 nM.

What about the inhibition at 10 µM [8] of the same compound?
Its inhibition at 10 µM is 68%.

And the IC50 [3]?
The IC50 was 700 nM.

What about the inhibition at 20 µM [4] of the same compound?
The inhibition at 20 µM was 93%.

And the IC50 [9]?
The IC50 was 1500 nM.

What about the IC50 [5] of the same compound?
The IC50 was 2000 nM.

Which inhibition in vivo at 3 mg/kg [2] does the source give for `O=C1CC(N(Cc2ccccc2)C2CCc3ccccc3C2)c2ccccc21` (stereo unspecified) here?
The inhibition in vivo at 3 mg/kg was 79%.

What about the inhibition at 20 µM [4] of the same compound?
The inhibition at 20 µM was 67%.

Which inhibition in vivo at 3 mg/kg [2] does the source give for `COc1ccc2c(c1)C(N(C)C1CCCc3ccccc31)CC2=O` (stereo unspecified) here?
Its inhibition in vivo at 3 mg/kg is 62%.

And the inhibition at 20 µM [1]?
Its inhibition at 20 µM is 55%.

`CN(C1CCC(=O)c2ccccc21)C1CC(=O)c2ccccc21` (stereo unspecified) was tested. Which inhibition at 20 µM [4] did it give?
Its inhibition at 20 µM is 61%.

Which results are given for `CN(C1CCc2ccccc21)C1CCC(=O)c2ccccc21` (stereo unspecified)?
inhibition [2]: inactive; inhibition at 20 µM [4]: 14%

Which inhibition in vivo at 3 mg/kg [2] does the source give for `O=C(O)c1cc(=O)c2c(OCC(O)COc3cccc4oc(C(=O)O)cc(=O)c34)cccc2o1` [CROMOLYN SODIUM] here?
The inhibition in vivo at 3 mg/kg was 99%.

And the inhibition at 20 µM [4]?
The inhibition at 20 µM was 10%.
